Measured values reported in ChEMBL document CHEMBL1147877, “Synthesis of novel triheterocyclic thiazoles as anti-inflammatory and analgesic agents” (2007).

Columns and labels:
[1] = tested on: Mus musculus; experiment: Acute toxicity in Albino mouse at 100 mg/kg after 24 hrs; format: functional, organism-based; parameters: dose 100 mg/kg
Procedure, shortened: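 Albino mice (20–25 g), fasted overnight, dosed across 1000–100 mg/kg body weight and watched for 24 h for signs of acute toxicity, e.g. raised or lowered motor activity, tremors, convulsion, sedation, lacrimation.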

[2] = tested on: Rattus norvegicus; experiment: Antiinflammatory activity in rat assessed as inhibition of formalin-induced paw oedema at 100 mg/kg, ip; format: functional; details: route intraperitoneal
Procedure, shortened: (§1)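 Albino rats of either sex, six per group, with plain 2% CMC as control. Formalin injected into the paw to induce oedema. Paw volume measured by plethysmograph (mercury displacement) immediately after injection (0 h), then at 0.5, 1, 2, 4, 8, 12 and 24 h. Results given as % inhibition of inflammation. P < 0.05 taken as significant.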

[3] = tested on: Rattus norvegicus; experiment: Antiinflammatory activity in rat assessed as inhibition of formalin-induced paw oedema at 100 mg/kg, ip after 24 hrs; format: functional; details: route intraperitoneal; procedure, shortened: as §1
[4] = tested on: Rattus norvegicus; experiment: Antiinflammatory activity in rat assessed as inhibition of formalin-induced paw oedema at 100 mg/kg, ip after 2 hrs; format: functional; details: route intraperitoneal; procedure, shortened: as §1
[5] = tested on: Mus musculus; experiment: Analgesic activity in Albino mouse assessed as inhibition of acetic acid-induced writhing responses at 100 mg/kg, po; parameters: scale not given: the % may be the effect or the level left
[6] = tested on: Rattus norvegicus; experiment: Antiinflammatory activity in rat assessed as inhibition of formalin-induced paw oedema at 100 mg/kg, ip after 8 hrs; format: functional; details: route intraperitoneal; procedure, shortened: as §1
[7] = tested on: Rattus norvegicus; experiment: Antiinflammatory activity in rat assessed as inhibition of formalin-induced paw oedema at 100 mg/kg, ip after 4 hrs; format: functional; details: route intraperitoneal; procedure, shortened: as §1
[8] = tested on: Rattus norvegicus; experiment: Antiinflammatory activity in rat assessed as inhibition of formalin-induced paw oedema at 100 mg/kg, ip after 12 hrs; format: functional; details: route intraperitoneal; procedure, shortened: as §1
[9] = tested on: Rattus norvegicus; experiment: Antiinflammatory activity in rat assessed as inhibition of formalin-induced paw oedema at 100 mg/kg, ip after 1 hr; format: functional; details: route intraperitoneal; procedure, shortened: as §1
[10] = tested on: Rattus norvegicus; experiment: Antiinflammatory activity in rat assessed as inhibition of formalin-induced paw oedema at 100 mg/kg, ip after 0.5 hrs; format: functional; details: route intraperitoneal; procedure, shortened: as §1

Row | Compound | Activity [1] | inhibition in vivo at 100 mg/kg [2] [%] | inhibition in vivo at 100 mg/kg [3] [%] | inhibition in vivo at 100 mg/kg [4] [%] | Activity [5] [%] | inhibition in vivo at 100 mg/kg [6] [%] | inhibition in vivo at 100 mg/kg [7] [%] | inhibition in vivo at 100 mg/kg [8] [%] | inhibition in vivo at 100 mg/kg [9] [%] | inhibition in vivo at 100 mg/kg [10] [%]
1 | O=c1cc(CNc2nc(-c3cc4ccccc4oc3=O)cs2)c2cc(Cl)ccc2[nH]1 | Not toxic | – | – | – | – | – | – | – | – | –
2 | Cc1cccc2c(CNc3nc(-c4cc5ccccc5oc4=O)cs3)cc(=O)[nH]c12 | Not toxic | – | – | – | – | – | – | – | – | –
3 | O=c1cc(CNc2nc(-c3cc4cc(Br)cc(Br)c4oc3=O)cs2)c2ccc(Cl)cc2[nH]1 | Not toxic | 2.89 | 10.6 | 13 | 78.22 | 41.5 | 34.5 | 18.7 | 12.6 | 3.27
4 | Cc1cccc2c(CNc3nc(-c4cc5cc(Br)cc(Br)c5oc4=O)cs3)cc(=O)[nH]c12 | Not toxic | 2.65 | 9.78 | 16.3 | 62.73 | 33.7 | 22.7 | 16.7 | 11.3 | 3.65
5 | O=c1cc(CNc2nc(-c3cc4cc(Br)cc(Br)c4oc3=O)cs2)c2cc(Cl)ccc2[nH]1 | Not toxic | 2.85 | 9.35 | 17.8 | 48.7 | 21.9 | 29.8 | 14.4 | 13.8 | 6.75
6 | O=c1cc(CNc2nc(-c3cc4ccccc4oc3=O)cs2)c2ccc(Cl)cc2[nH]1 | Not toxic | – | – | – | – | – | – | – | – | –
7 | Cc1cccc2c(CNc3nc(-c4cc5cc(Br)ccc5oc4=O)cs3)cc(=O)[nH]c12 | Not toxic | 1.6 | 16.9 | 9.19 | 35.05 | 18.5 | 14.5 | 24.1 | 8.76 | 3.12
8 | CC(=O)Oc1ccccc1C(=O)O [ASPIRIN] | – | 5.97 | 17.4 | 29.9 | 81.56 | 39.7 | 49.9 | 22.2 | 17.1 | 9.76
9 | O=c1cc(CNc2nc(-c3cc4cc(Br)ccc4oc3=O)cs2)c2cc(Cl)ccc2[nH]1 | Not toxic | 3.03 | 9.08 | 5.26 | 88.89 | 28.6 | 19.8 | 15.6 | 4.42 | 4.11
10 | O=c1cc(CNc2nc(-c3cc4cc(Br)ccc4oc3=O)cs2)c2ccc(Cl)cc2[nH]1 | Not toxic | 2.4 | 18.4 | 9.09 | 64.94 | 24.5 | 13.3 | 23.2 | 5.8 | 5.26
